Publication PMC6639057 (Investigational new drugs, 2018)
Several values for one entry are separate records, joined by “and”; a condition that tells them apart may be missing. Equal entries are not always repeated. Marks after values point to notes of the source that are not given here.

Assays:
[1] = system: patients with advanced solid tumors; test: Dose-limiting toxicities and maximum tolerated dose, dose-escalation phase; format: in vivo
Plasma pharmacokinetics = format: in vivo, human; settings: for AUC(0-t): 40 mg, Mean AUC24h, 40 mg once daily, dose expansion
advanced solid tumors = test: Tumor response, dose-escalation cohorts; format: in vivo, human; settings: for Best overall response: Complete response / Best overall response: Partial response / Best overall response: Progressive disease / Best overall response: Stable disease / Best overall response: Unable to evaluate: Central read, RECIST 1.1
Method in brief: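 Adults with refractory advanced solid tumours took the drug orally once each morning on days 1–4 of 14-day cycles, fasting from 2 h predose (water only) until 1 h postdose. Doses were 1–30 mg (and 25 mg) without G-CSF, or 30–50 mg with subcutaneous G-CSF (300 or 480 µg daily). Scans were read centrally by RECIST 1.1 and locally by RECIST 1.0, with GCIG criteria for ovarian tumours.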

[2] = system: taxane- and platinum-resistant ovarian cancer; test: Tumor response, dose-expansion ovarian cancer cohort; format: in vivo, human
[3] = system: castration-resistant and taxane- or cisplatin/etoposide-resistant prostate cancer; test: Tumor response, dose-expansion CRPC cohort; format: in vivo, human
[4] = system: xenografts of diverse tumor types that were resistant to either docetaxel or paclitaxel; settings: mouse models; cited from earlier work
[5] = system: TNBC cell lines and xenografts; settings: in combination with ixabepilone; cited from earlier work
[6] = escalation 30 mg + G-CSF (n = 6)
[7] = escalation 35 mg + G-CSF (n = 3)
[8] = escalation 40 mg + G-CSF (n = 11)
[9] = escalation 50 mg + G-CSF (n = 4)
[10] = escalation 1, 2, 4, 8 mg (n = 4)
[11] = Central read, RECIST 1.1, expansion 40 mg + G-CSF, OC (n = 29)
[12] = GCIG criteria (RECIST 1.1 and CA 125), expansion 40 mg + G-CSF, OC (n = 29)
[13] = Local read, RECIST 1.0, expansion 40 mg + G-CSF, OC (n = 29)
[14] = Central read, RECIST 1.1, expansion 40 mg + G-CSF, CRPC (n = 12)
[15] = Local read, RECIST 1.0, expansion 40 mg + G-CSF, CRPC (n = 12)

## Cc1csc(-c2nnc(Nc3ccc(Oc4ncccc4-c4ccnc(N)n4)cc3)c3ccccc23)c1 [AMG 900]
[1]; in vivo
  DLTs overall: nine DLTs were reported in eight patients
[1]; with G-CSF, daily, 4 days on, 10 days off
  Maximum tolerated dose (MTD) and recommended phase 2 dose: 40 mg
[1]; with G-CSF, oral, 4 days on/10 days off
  Maximum tolerated dose (MTD): 40 mg/day
[1]; without G-CSF, daily, 4 days on, 10 days off
  Maximum tolerated dose (MTD): 25 mg
[1]; without G-CSF, oral, 4 days on/10 days off
  Maximum tolerated dose (MTD): 25 mg/day
Plasma pharmacokinetics; cycle 1 day 1 to cycle 1 day 4, all dose cohorts
  Accumulation based on AUC8h: < 2 fold
Plasma pharmacokinetics; human, plasma, oral
  Tmax: 1 to 3 h
  half-life: 6 to 9 h
Plasma pharmacokinetics; human, plasma, oral, CRPC
  AUC(0-t): 7700 ng·h/mL
Plasma pharmacokinetics; human, plasma, oral, TNBC
  AUC(0-t): 10600 ng·h/mL
Plasma pharmacokinetics; human, plasma, oral, ovarian cancer cohort
  AUC(0-t): 12900 ng·h/mL
Plasma pharmacokinetics; oral, 1 to 50 mg
  Mean exposure (AUC24h) versus dose: increased as the dose increased
Advanced solid tumors; 24 mg
  Duration of stable disease, one patient with medullary thyroid cancer: > 3.5 years
Advanced solid tumors; 30 mg + G-CSF
  Tumor response, one patient with clear-cell endometrial cancer: partial response per RECIST 1.0 (local read) that was not confirmed per RECIST 1.1 (central read)
Advanced solid tumors; 30 mg, RECIST 1.1 and GCIG criteria (central read)
  Tumor response, one patient with ovarian cancer: partial response
Advanced solid tumors; escalation 16 mg (n = 3)
  Best overall response: Complete response: 0 Patients (%)
  Best overall response: Partial response: 0 Patients (%)
  Best overall response: Progressive disease: 0 Patients (%)
  Best overall response: Stable disease: 2 (67) Patients (%)
  Best overall response: Unable to evaluate: 1 (33) Patients (%)
Advanced solid tumors; escalation 24 mg (n = 6)
  Best overall response: Complete response: 0 Patients (%)
  Best overall response: Partial response: 0 Patients (%)
  Best overall response: Progressive disease: 1 (17) Patients (%)
  Best overall response: Stable disease: 5 (83) Patients (%)
  Best overall response: Unable to evaluate: 0 Patients (%)
Advanced solid tumors; escalation 25 mg (n = 7)
  Best overall response: Complete response: 0 Patients (%)
  Best overall response: Partial response: 0 Patients (%)
  Best overall response: Progressive disease: 1 (14) Patients (%)
  Best overall response: Stable disease: 4 (57) Patients (%)
  Best overall response: Unable to evaluate: 2 (29) Patients (%)
Advanced solid tumors; escalation 30 mg (n = 6)
  Best overall response: Complete response: 0 Patients (%)
  Best overall response: Progressive disease: 1 (17) Patients (%)
  Best overall response: Stable disease: 3 (50) Patients (%)
  Best overall response: Unable to evaluate: 1 (17) Patients (%)
Advanced solid tumors; escalation 30 mg (n = 6), patient also had a response by GCIG CA 125 criteria
  Best overall response: Partial response: 1 (17)^b Patients (%)
Advanced solid tumors; [6]
  Best overall response: Complete response: 0 Patients (%)
  Best overall response: Partial response: 0 Patients (%)
  Best overall response: Progressive disease: 3 (50) Patients (%)
  Best overall response: Stable disease: 3 (50) Patients (%)
  Best overall response: Unable to evaluate: 0 Patients (%)
Advanced solid tumors; [7]
  Best overall response: Complete response: 0 Patients (%)
  Best overall response: Partial response: 0 Patients (%)
  Best overall response: Progressive disease: 2 (67) Patients (%)
  Best overall response: Stable disease: 1 (33) Patients (%)
  Best overall response: Unable to evaluate: 0 Patients (%)
Advanced solid tumors; [8]
  Best overall response: Complete response: 0 Patients (%)
  Best overall response: Partial response: 0 Patients (%)
  Best overall response: Progressive disease: 2 (18) Patients (%)
  Best overall response: Stable disease: 7 (64) Patients (%)
  Best overall response: Unable to evaluate: 2 (18) Patients (%)
Advanced solid tumors; [9]
  Best overall response: Complete response: 0 Patients (%)
  Best overall response: Partial response: 0 Patients (%)
  Best overall response: Progressive disease: 0 Patients (%)
  Best overall response: Stable disease: 2 (50) Patients (%)
  Best overall response: Unable to evaluate: 2 (50) Patients (%)
Advanced solid tumors; [10]
  Best overall response: Complete response: 0 Patients (%)
  Best overall response: Partial response: 0 Patients (%)
  Best overall response: Progressive disease: 2 (50) Patients (%)
  Best overall response: Stable disease: 2 (50) Patients (%)
  Best overall response: Unable to evaluate: 0 Patients (%)
Advanced solid tumors; dose-escalation phase (12 patients of 50)
  Progressive disease: 24%
Advanced solid tumors; dose-escalation phase, RECIST 1.1 (29 patients of 50)
  Stable disease (best response): 58%
[2]; Central read, RECIST 1.1, Kaplan-Meier, expansion 40 mg + G-CSF, OC (n = 29)
  Progression-free survival, median (80% CI): 31.7 (23.7–47.6) weeks
[2]; [11]
  Best overall response: Complete response: 0 Patients (%)
  Best overall response: Not evaluable (postbaseline scan not readable): 2 (7) Patients (%)
  Best overall response: Partial response: 3 (10) Patients (%)
  Best overall response: Progressive disease: 3 (10) Patients (%)
  Best overall response: Stable disease: 21 (72) Patients (%)
[2]; [12]
  Best overall response: Complete response: 0 Patients (%)
  Best overall response: Not evaluable (postbaseline scan not readable): 3 (10) Patients (%)
  Best overall response: Partial response: 7 (24) Patients (%)
  Best overall response: Progressive disease: 3 (10) Patients (%)
  Best overall response: Stable disease: 16 (55) Patients (%)
[2]; GCIG criteria (RECIST 1.1 and CA 125), expansion ovarian cancer (7 of 29)
  Partial response: 24.1%
[2]; GCIG criteria (central read), expansion ovarian cancer, 95% CI 10.3%–43.5%
  Objective response rate (ORR): 24.1%
[2]; GCIG criteria, expansion ovarian cancer (3 of 29)
  Progressive disease: 10.3%
[2]; GCIG criteria, expansion ovarian cancer (16 of 29)
  Stable disease: 55.2%
[2]; Kaplan-Meier, ovarian cancer patients from dose-escalation (n = 4) and dose-expansion (n = 29)
  Median (80% CI) PFS: 34.1 (31.1–not estimable) weeks
[2]; [13]
  Best overall response: Complete response: 0 Patients (%)
  Best overall response: Not evaluable (postbaseline scan not readable): 2 (7) Patients (%)
  Best overall response: Partial response: 3 (10) Patients (%)
  Best overall response: Progressive disease: 4 (14) Patients (%)
  Best overall response: Stable disease: 20 (69) Patients (%)
[2]; RECIST 1.1, expansion ovarian cancer (3 of 29)
  Progressive disease: 10.3%
[2]; RECIST 1.1, expansion ovarian cancer (21 of 29)
  Stable disease as best response: 72.4%
[2]; RECIST 1.1, expansion ovarian cancer, 95% CI: 16.1–34.1
  Median duration of response: 24.1 weeks
[2]; RECIST 1.1 central read, expansion ovarian cancer, 95% CI 2.0%–28.0%
  Objective response rate (ORR): 10.3%
[2]; RECIST 1.1 central, expansion ovarian cancer (3 of 29)
  Partial response: 10.3%
[2]; by GCIG criteria, same three ovarian cancer patients
  Duration of partial response, individual patients: 16.1 weeks and 65.6 weeks and 74.9 weeks
[2]; by RECIST 1.1, three ovarian cancer patients
  Duration of partial response, individual patients: 34.1 weeks and 24.1 weeks and 16.1 weeks
[3]; Central read, RECIST 1.1, Kaplan-Meier, expansion 40 mg + G-CSF, CRPC (n = 12)
  Progression-free survival, median (80% CI): 32.4 (15.7–39.6) weeks
[3]; [14]
  Best overall response: Complete response: 0 Patients (%)
  Best overall response: Not evaluable (postbaseline scan not readable): 2 (17) Patients (%)
  Best overall response: Partial response: 0 Patients (%)
  Best overall response: Progressive disease: 1 (8) Patients (%)
  Best overall response: Stable disease: 9 (75) Patients (%)
[3]; [15]
  Best overall response: Complete response: 0 Patients (%)
  Best overall response: Not evaluable (postbaseline scan not readable): 1 (8) Patients (%)
  Best overall response: Partial response: 0 Patients (%)
  Best overall response: Progressive disease: 3 (25) Patients (%)
  Best overall response: Stable disease: 8 (67) Patients (%)
[3]; RECIST 1.1, CRPC
  Objective responses: No objective responses
[4]
  Growth of xenografts: inhibited growth
[5]
  Growth of TNBC cell lines and xenografts: inhibited growth
